Assay results reported in ChEMBL document CHEMBL1148730, “Design of noncompetitive interleukin-8 inhibitors acting on CXCR1 and CXCR2” (J Med Chem, 2007).
Calls of active or inactive are those of the source. The rule behind the calls is not given here.

System: not listed separately
Test: Inhibition of CXCL1-induced cell migration in human PMN cells at 0.01 uM by chemotaxis assay
Type: functional
Conditions: not given
In short: (§1)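 Human PMNs from normal-donor buffy coats (dextran sedimentation, hypotonic lysis; 95% purity, >95% viability). Cells at 1.5-3 × 10⁶/mL preincubated 15 min at 37 °C with vehicle or compound, then seeded in triplicate in the upper well of a 48-well micro-chemotaxis chamber. Lower well held CXCL8 1 nM or CXCL1 10 nM. Chamber ran 45 min at 37 °C in 5% CO₂; filters were fixed and stained, and five 100× fields per well were counted.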

Row | SMILES | inhibition at 0.01 µM [%]
1 | CC(C(=O)O)c1ccc(CC2CCC2)cc1 (stereo not drawn) | 59
2 | C[C@@H](C(=O)N(C)O)c1ccc(OS(=O)(=O)C(F)(F)F)cc1 | 47
3 | CC(C)S(=O)(=O)NC(=O)[C@H](C)c1ccc(OS(=O)(=O)C(F)(F)F)cc1 | 15
4 | C[C@@H](C(=O)Nc1nccs1)c1ccc(OS(=O)(=O)C(F)(F)F)cc1 | 56
5 | CCC(CC)c1cccc(C(C)C(=O)O)c1 (stereo not drawn) | 67
6 | CC(C)ONC(=O)[C@H](C)c1ccc(OS(=O)(=O)C(F)(F)F)cc1 | 40
7 | CC(C(=O)O)c1ccc(CC2CCCCC2)cc1 (stereo not drawn) | 39
8 | C[C@@H](C(=O)NS(C)(=O)=O)c1ccc(OS(=O)(=O)C(F)(F)F)cc1 [LADARIXIN] | 61
9 | CC(C(=O)O)c1cccc(C(=O)c2nccs2)c1 (stereo not drawn) | 48
10 | C=C(c1ccccc1)c1cccc(C(C)C(=O)O)c1 (stereo not drawn) | 2
11 | CC(C(=O)O)c1ccc(Cc2ccccc2)cc1 (stereo not drawn) | 35
12 | CC(C(=O)O)c1ccc(NS(=O)(=O)c2ccccc2Cl)cc1 (stereo not drawn) | 66
13 | Cc1ccc(S(=O)(=O)Nc2ccc(C(C)C(=O)O)cc2)cc1 (stereo not drawn) | 0
14 | CC(C(=O)O)c1ccc(OS(=O)(=O)c2ccccc2)cc1 (stereo not drawn) | 54
15 | C[C@@H](C(=O)Nc1ccccn1)c1ccc(OS(=O)(=O)C(F)(F)F)cc1 | 50
16 | CC(C(=O)O)c1ccc(CC2CCCC2)cc1 (stereo not drawn) | 40
17 | C[C@@H](C(=O)O)c1cccc(C(=O)c2ccccc2)c1 [R-KETOPROFEN] | 61
18 | CC(O)c1cccc(C(C)C(=O)O)c1 (stereo not drawn) | 40
19 | CC(C(=O)O)c1ccc(CC2CC2)cc1 (stereo not drawn) | 30
20 | C[C@@H](C(=O)NS(=O)(=O)c1ccccc1)c1ccc(OS(=O)(=O)C(F)(F)F)cc1 | 8

Row | SMILES | inhibition at 0.01 µM [%]
21 | CC(C(=O)O)c1cccc(C(C)c2ccccc2)c1 (stereo not drawn) | 45
22 | CC(C(=O)O)c1cccc(C(=O)C2CCCC2)c1 (stereo not drawn) | 2
23 | CC(C(=O)O)c1ccc(OS(=O)(=O)C(F)(F)F)cc1 (stereo not drawn) | 57
24 | C[C@@H](C(=O)Nc1ncco1)c1ccc(OS(=O)(=O)C(F)(F)F)cc1 | 48
25 | C[C@@H](C(=O)NO)c1ccc(OS(=O)(=O)C(F)(F)F)cc1 | 50
26 | CCc1ccccc1S(=O)(=O)Nc1ccc(C(C)C(=O)O)cc1 (stereo not drawn) | 80
27 | CC(C(=O)O)c1cccc(C(=O)c2cccs2)c1 (stereo not drawn) | 50
28 | Cc1ccc(S(=O)(=O)Oc2ccc(C(C)C(=O)O)cc2)cc1 (stereo not drawn) | 65
29 | CCC(O)c1cccc(C(C)C(=O)O)c1 (stereo not drawn) | 40
30 | C[C@@H](C(=O)O)c1ccc(OS(=O)(=O)C(F)(F)F)cc1 | 65
31 | CC(C(=O)O)c1ccc(NS(=O)(=O)c2ccccc2)cc1 (stereo not drawn) | 14
32 | C[C@@H](C(N)=O)c1ccc(OS(=O)(=O)C(F)(F)F)cc1 | 58
33 | CC(C(=O)O)c1ccc(OS(=O)(=O)C(C)C)cc1 (stereo not drawn) | 46
34 | CC(C(=O)O)c1cccc(C(=O)C2CCCCC2)c1 (stereo not drawn) | 4
35 | C[C@@H](C(=O)Nc1nc(C(F)(F)F)cs1)c1ccc(OS(=O)(=O)C(F)(F)F)cc1 | 60
36 | CC(C)NC(=O)[C@H](C)c1ccc(OS(=O)(=O)C(F)(F)F)cc1 | 72
37 | CC(C(=O)O)c1cccc(C(O)c2ccccc2)c1 (stereo not drawn) [2-{3-[HYDROXY(PHENYL)METHYL]PHENYL}PROPANOIC ACID] | 40
38 | CC(C)c1cccc(C(C)C(=O)O)c1 (stereo not drawn) | 55
39 | CONC(=O)[C@H](C)c1ccc(OS(=O)(=O)C(F)(F)F)cc1 | 40

System: L1.2
Test: Inhibition of CXCL8-induced cell migration in L1.2 cells expressing wild type CXCR1 at 0.1 uM by chemotaxis assay
Type: functional
Conditions: Mus musculus
In short: (§2)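 Mouse L1.2 lymphoma cells were transiently electroporated with wild-type or Ile43Val human CXCR1, with expression checked by flow cytometry at 48 h. Cells were kept overnight in 5 mM sodium butyrate, resuspended at 10⁷/mL, and pretreated 30 min at 37 °C with compound (1-1000 nM). Migration to 10 nM CXCL8, with compound in both chambers, ran 4 h at 37 °C through 5 µm Transwells. Cells were counted in a Bürker chamber and expressed as % of migration without compound, from ≥3 independent experiments.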

Row | SMILES | inhibition at 0.1 µM [%]
40 | CC(C)Cc1ccc([C@@H](C)C(=O)NS(C)(=O)=O)cc1 [REPARIXIN] | 80

System: L1.2
Test: Inhibition of CXCL8-induced cell migration in L1.2 cells expressing wild type CXCR1 at up to 1000 nM by chemotaxis assay
Type: functional, cell-based
Conditions: Mus musculus
In short: as §2

Row | SMILES | Activity
41 | CC(C)Cc1ccc([C@@H](C)C(=O)NS(C)(=O)=O)cc1 [REPARIXIN] | Active

System: L1.2
Test: Inhibition of CXCL8-induced cell migration in L1.2 cells expressing CXCR1 by chemotaxis assay
Type: functional, cell-based
Conditions: Mus musculus
In short: as §2

Row | SMILES | IC50 [nM]
42 | CC(C)Cc1ccc([C@@H](C)C(=O)NS(C)(=O)=O)cc1 [REPARIXIN] | 5.6

System: L1.2
Test: Inhibition of CXCL8-induced cell migration in L1.2 cells expressing Ile43Val CXCR1 mutant by chemotaxis assay
Type: functional, cell-based
Conditions: Mus musculus
In short: as §2

Row | SMILES | IC50 [nM]
43 | CC(C)Cc1ccc([C@@H](C)C(=O)NS(C)(=O)=O)cc1 [REPARIXIN] | 80

System: not listed separately
Test: Inhibition of CXCL8-induced cell migration in human PMN cells at 0.01 uM by chemotaxis assay
Type: functional
Conditions: not given
In short: as §1

Row | SMILES | inhibition at 0.01 µM [%]
44 | CC(C(=O)O)c1ccc(CC2CCC2)cc1 (stereo not drawn) | 55
45 | C[C@@H](C(=O)N(C)O)c1ccc(OS(=O)(=O)C(F)(F)F)cc1 | 48
46 | CC(C)S(=O)(=O)NC(=O)[C@H](C)c1ccc(OS(=O)(=O)C(F)(F)F)cc1 | 60
47 | C[C@@H](C(=O)Nc1nccs1)c1ccc(OS(=O)(=O)C(F)(F)F)cc1 | 57
48 | CCC(CC)c1cccc(C(C)C(=O)O)c1 (stereo not drawn) | 58
49 | CC(C)ONC(=O)[C@H](C)c1ccc(OS(=O)(=O)C(F)(F)F)cc1 | 50
50 | CC(C(=O)O)c1ccc(CC2CCCCC2)cc1 (stereo not drawn) | 2
51 | C[C@@H](C(=O)NS(C)(=O)=O)c1ccc(OS(=O)(=O)C(F)(F)F)cc1 [LADARIXIN] | 60
52 | CC(C(=O)O)c1cccc(C(=O)c2nccs2)c1 (stereo not drawn) | 63
53 | C=C(c1ccccc1)c1cccc(C(C)C(=O)O)c1 (stereo not drawn) | 47
54 | CC(C(=O)O)c1ccc(Cc2ccccc2)cc1 (stereo not drawn) | 1
55 | CC(C(=O)O)c1ccc(NS(=O)(=O)c2ccccc2Cl)cc1 (stereo not drawn) | -2
56 | Cc1ccc(S(=O)(=O)Nc2ccc(C(C)C(=O)O)cc2)cc1 (stereo not drawn) | 69
57 | CC(C(=O)O)c1ccc(OS(=O)(=O)c2ccccc2)cc1 (stereo not drawn) | 55
58 | C[C@@H](C(=O)Nc1ccccn1)c1ccc(OS(=O)(=O)C(F)(F)F)cc1 | 48
59 | CC(C(=O)O)c1ccc(CC2CCCC2)cc1 (stereo not drawn) | 10
60 | C[C@@H](C(=O)O)c1cccc(C(=O)c2ccccc2)c1 [R-KETOPROFEN] | 64
61 | CC(O)c1cccc(C(C)C(=O)O)c1 (stereo not drawn) | 43
62 | CC(C(=O)O)c1ccc(CC2CC2)cc1 (stereo not drawn) | 24

Row | SMILES | inhibition at 0.01 µM [%]
63 | C[C@@H](C(=O)NS(=O)(=O)c1ccccc1)c1ccc(OS(=O)(=O)C(F)(F)F)cc1 | 43
64 | CC(C(=O)O)c1cccc(C(C)c2ccccc2)c1 (stereo not drawn) | 55
65 | CC(C(=O)O)c1cccc(C(=O)C2CCCC2)c1 (stereo not drawn) | -5
66 | CC(C(=O)O)c1ccc(OS(=O)(=O)C(F)(F)F)cc1 (stereo not drawn) | 57
67 | C[C@@H](C(=O)Nc1ncco1)c1ccc(OS(=O)(=O)C(F)(F)F)cc1 | 50
68 | C[C@@H](C(=O)NO)c1ccc(OS(=O)(=O)C(F)(F)F)cc1 | 48
69 | CCc1ccccc1S(=O)(=O)Nc1ccc(C(C)C(=O)O)cc1 (stereo not drawn) | 47
70 | CC(C(=O)O)c1cccc(C(=O)c2cccs2)c1 (stereo not drawn) | 51
71 | Cc1ccc(S(=O)(=O)Oc2ccc(C(C)C(=O)O)cc2)cc1 (stereo not drawn) | 49
72 | CCC(O)c1cccc(C(C)C(=O)O)c1 (stereo not drawn) | 57
73 | C[C@@H](C(=O)O)c1ccc(OS(=O)(=O)C(F)(F)F)cc1 | 68
74 | CC(C(=O)O)c1ccc(NS(=O)(=O)c2ccccc2)cc1 (stereo not drawn) | 45
75 | C[C@@H](C(N)=O)c1ccc(OS(=O)(=O)C(F)(F)F)cc1 | 60
76 | CC(C(=O)O)c1ccc(OS(=O)(=O)C(C)C)cc1 (stereo not drawn) | 49
77 | CC(C(=O)O)c1cccc(C(=O)C2CCCCC2)c1 (stereo not drawn) | 5
78 | C[C@@H](C(=O)Nc1nc(C(F)(F)F)cs1)c1ccc(OS(=O)(=O)C(F)(F)F)cc1 | 64
79 | CC(C(=O)O)c1cccc(C(O)c2ccccc2)c1 (stereo not drawn) [2-{3-[HYDROXY(PHENYL)METHYL]PHENYL}PROPANOIC ACID] | 31
80 | CC(C)c1cccc(C(C)C(=O)O)c1 (stereo not drawn) | 62
81 | CONC(=O)[C@H](C)c1ccc(OS(=O)(=O)C(F)(F)F)cc1 | 60

System: not listed separately
Test: Inhibition of CXCL8-induced cell migration in human PMN cells at 1 nM chemotaxis assay
Type: functional
Conditions: not given
In short: as §1

Row | SMILES | Inhibition [%]
82 | CC(C)NC(=O)[C@H](C)c1ccc(OS(=O)(=O)C(F)(F)F)cc1 | 50

System: Macrophage
Test: Inhibition of the LPS-induced PGE2 production in human macrophages at 10 uM
Type: functional
Conditions: not given

Row | SMILES | inhibition at 10 µM [%]
83 | C[C@@H](C(=O)O)c1ccc(OS(=O)(=O)C(F)(F)F)cc1 | 17
